Test results taken from ChEMBL document CHEMBL5303300, “EUbOPEN Chemogenomics Library - Multiplex” (2023).
Where “and” joins values, the source holds several entries; their conditions need not be identical. Equal entries are not always repeated.

Tests used:
Format in all cases: toxicity, cell-based
[1] = system: Fibroblast; assay: Multiplex assay against human fibroblast; details: number of replicates 2
Summary of the method: (§1)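 Live cells were stained at seeding with Hoechst33342, BioTracker Green Microtubule Cytoskeleton Dye, MitoTracker Red and Annexin V Alexa Fluor 680, then imaged on a CQ1 microscope at 37°C and 5% CO2 after compound addition. CellPathfinder machine-learning gating split cells into Hoechst high-intensity objects or normal cells. Normal cells were split into healthy, pyknosed or fragmented nuclei, and pyknosed cells into mitotic or apoptotic. Tubulin, mitochondrial-mass and membrane-permeability phenotypes are per cents of healthy-nucleus cells.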

[2] = system: HEK-293T; assay: Multiplex assay against HEK293T; details: human, number of replicates 2; summary of the method: as §1
[3] = system: U2OS; assay: Multiplex assay against U2OS; details: human, number of replicates 2; summary of the method: as §1
[4] = 12 h, 1 µM, compound concentration 1 uM
[5] = 12 h, 10 µM, compound concentration 10 uM
[6] = 24 h, 1 µM, compound concentration 1 uM
[7] = 24 h, 10 µM, compound concentration 10 uM
[8] = 48 h, 1 µM, compound concentration 1 uM
[9] = 48 h, 10 µM, compound concentration 10 uM

CC(=O)N(CCN(C)C)c1ccc(N/C(=C2\C(=O)Nc3cc(Cl)ccc32)c2ccccc2)cn1
Population Apoptotic (%) [1, 4]: 45% and 32% | Population Fragmented Nuclei (%) [1, 4]: 15% and 19% | Population Healthy Nuclei (%) [1, 4]: 54% and 64% | Population Hoechst High Intensity Objects (%) [1, 4]: 0% | Population Membrane Permeable-Phenotype (%) [1, 4]: 13% and 3% | Population Mitochondria Different-Phenotype (%) [1, 4]: 2% and 4% | Population Mitotic Cells (%) [1, 4]: 54% and 67% | Population Normal (%) [1, 4]: 100% | Population Pyknosed Nuclei (%) [1, 4]: 30% and 16% | Population Tubulin-Different-Phenotype (%) [1, 4]: 26% and 21% | Total Cell Count [1, 4]: 176 and 230 | Population Apoptotic (%) [1, 5]: 60% and 50% | Population Fragmented Nuclei (%) [1, 5]: 15% and 20% | Population Healthy Nuclei (%) [1, 5]: 50% and 56% | Population Hoechst High Intensity Objects (%) [1, 5]: 0% | Population Membrane Permeable-Phenotype (%) [1, 5]: 6% and 10% | Population Mitochondria Different-Phenotype (%) [1, 5]: 35% and 27% | Population Mitotic Cells (%) [1, 5]: 39% and 50% | Population Normal (%) [1, 5]: 100% and 99% | Population Pyknosed Nuclei (%) [1, 5]: 33% and 22% | Population Tubulin-Different-Phenotype (%) [1, 5]: 88% and 81% | Total Cell Count [1, 5]: 151 and 211 | Population Apoptotic (%) [1, 6]: 60% and 63% | Population Fragmented Nuclei (%) [1, 6]: 17% and 22% | Population Healthy Nuclei (%) [1, 6]: 56% and 62% | Population Hoechst High Intensity Objects (%) [1, 6]: 0% | Population Membrane Permeable-Phenotype (%) [1, 6]: 7% | Population Mitochondria Different-Phenotype (%) [1, 6]: 1% and 4% | Population Mitotic Cells (%) [1, 6]: 39% and 36% | Population Normal (%) [1, 6]: 99% | Population Pyknosed Nuclei (%) [1, 6]: 26% and 15% | Population Tubulin-Different-Phenotype (%) [1, 6]: 25% and 24% | Total Cell Count [1, 6]: 176 and 221 | Population Apoptotic (%) [1, 7]: 81% and 82% | Population Fragmented Nuclei (%) [1, 7]: 17% and 15% | Population Healthy Nuclei (%) [1, 7]: 41% and 46% | Population Hoechst High Intensity Objects (%) [1, 7]: 2% and 0% | Population Membrane Permeable-Phenotype (%) [1, 7]: 8% and 3% | Population Mitochondria Different-Phenotype (%) [1, 7]: 63% and 70% | Population Mitotic Cells (%) [1, 7]: 18% and 17% | Population Normal (%) [1, 7]: 97% and 100% | Population Pyknosed Nuclei (%) [1, 7]: 41% and 37% | Population Tubulin-Different-Phenotype (%) [1, 7]: 90% and 83% | Total Cell Count [1, 7]: 149 and 170 | Population Apoptotic (%) [1, 8]: 80% and 68% | Population Fragmented Nuclei (%) [1, 8]: 19% and 25% | Population Healthy Nuclei (%) [1, 8]: 59% and 61% | Population Hoechst High Intensity Objects (%) [1, 8]: 0% | Population Membrane Permeable-Phenotype (%) [1, 8]: 9% and 7% | Population Mitochondria Different-Phenotype (%) [1, 8]: 2% and 5% | Population Mitotic Cells (%) [1, 8]: 20% and 31% | Population Normal (%) [1, 8]: 99% and 100% | Population Pyknosed Nuclei (%) [1, 8]: 21% and 13% | Population Tubulin-Different-Phenotype (%) [1, 8]: 36% and 29% | Total Cell Count [1, 8]: 167 and 217 | Population Apoptotic (%) [1, 9]: 94% and 95% | Population Fragmented Nuclei (%) [1, 9]: 25% and 23% | Population Healthy Nuclei (%) [1, 9]: 25% and 17% | Population Hoechst High Intensity Objects (%) [1, 9]: 0% | Population Membrane Permeable-Phenotype (%) [1, 9]: 15% and 6% | Population Mitochondria Different-Phenotype (%) [1, 9]: 48% and 43% | Population Mitotic Cells (%) [1, 9]: 5% and 4% | Population Normal (%) [1, 9]: 99% and 100% | Population Pyknosed Nuclei (%) [1, 9]: 48% and 58% | Population Tubulin-Different-Phenotype (%) [1, 9]: 89% and 81% | Total Cell Count [1, 9]: 152 and 178 | Population Apoptotic (%) [2, 4]: 32% and 41% | Population Fragmented Nuclei (%) [2, 4]: 2% | Population Healthy Nuclei (%) [2, 4]: 84% and 85% | Population Hoechst High Intensity Objects (%) [2, 4]: 5% | Population Membrane Permeable-Phenotype (%) [2, 4]: 2% and 3% | Population Mitochondria Different-Phenotype (%) [2, 4]: 23% and 26% | Population Mitotic Cells (%) [2, 4]: 67% and 58% | Population Normal (%) [2, 4]: 94% | Population Pyknosed Nuclei (%) [2, 4]: 12% | Population Tubulin-Different-Phenotype (%) [2, 4]: 65% and 70% | Total Cell Count [2, 4]: 666 and 654 | Population Apoptotic (%) [2, 5]: 64% and 79% | Population Fragmented Nuclei (%) [2, 5]: 3% and 4% | Population Healthy Nuclei (%) [2, 5]: 77% and 71% | Population Hoechst High Intensity Objects (%) [2, 5]: 14% and 17% | Population Membrane Permeable-Phenotype (%) [2, 5]: 1% and 3% | Population Mitochondria Different-Phenotype (%) [2, 5]: 93% and 91% | Population Mitotic Cells (%) [2, 5]: 35% and 20% | Population Normal (%) [2, 5]: 85% and 82% | Population Pyknosed Nuclei (%) [2, 5]: 19% and 24% | Population Tubulin-Different-Phenotype (%) [2, 5]: 90% and 92% | Total Cell Count [2, 5]: 227 and 197 | Population Apoptotic (%) [2, 6]: 28% | Population Fragmented Nuclei (%) [2, 6]: 1% and 4% | Population Healthy Nuclei (%) [2, 6]: 89% and 87% | Population Hoechst High Intensity Objects (%) [2, 6]: 6% and 7% | Population Membrane Permeable-Phenotype (%) [2, 6]: 1% and 3% | Population Mitochondria Different-Phenotype (%) [2, 6]: 12% and 10% | Population Mitotic Cells (%) [2, 6]: 71% | Population Normal (%) [2, 6]: 93% and 92% | Population Pyknosed Nuclei (%) [2, 6]: 9% and 8% | Population Tubulin-Different-Phenotype (%) [2, 6]: 51% and 49% | Total Cell Count [2, 6]: 869 and 891 | Population Apoptotic (%) [2, 7]: 87% and 94% | Population Fragmented Nuclei (%) [2, 7]: 6% and 4% | Population Healthy Nuclei (%) [2, 7]: 80% and 83% | Population Hoechst High Intensity Objects (%) [2, 7]: 20% and 23% | Population Membrane Permeable-Phenotype (%) [2, 7]: 0% and 2% | Population Mitochondria Different-Phenotype (%) [2, 7]: 95% and 92% | Population Mitotic Cells (%) [2, 7]: 12% and 5% | Population Normal (%) [2, 7]: 79% and 76% | Population Pyknosed Nuclei (%) [2, 7]: 13% and 12% | Population Tubulin-Different-Phenotype (%) [2, 7]: 93% and 92% | Total Cell Count [2, 7]: 229 and 181 | Population Apoptotic (%) [2, 8]: 12% and 13% | Population Fragmented Nuclei (%) [2, 8]: 11% and 6% | Population Healthy Nuclei (%) [2, 8]: 83% and 88% | Population Hoechst High Intensity Objects (%) [2, 8]: 7% and 9% | Population Membrane Permeable-Phenotype (%) [2, 8]: 3% | Population Mitochondria Different-Phenotype (%) [2, 8]: 1% and 3% | Population Mitotic Cells (%) [2, 8]: 87% and 86% | Population Normal (%) [2, 8]: 93% and 90% | Population Pyknosed Nuclei (%) [2, 8]: 4% and 5% | Population Tubulin-Different-Phenotype (%) [2, 8]: 25% and 29% | Total Cell Count [2, 8]: 1828 and 1568 | Population Apoptotic (%) [2, 9]: 86% and 90% | Population Fragmented Nuclei (%) [2, 9]: 9% and 5% | Population Healthy Nuclei (%) [2, 9]: 81% and 83% | Population Hoechst High Intensity Objects (%) [2, 9]: 20% and 19% | Population Membrane Permeable-Phenotype (%) [2, 9]: 0% and 3% | Population Mitochondria Different-Phenotype (%) [2, 9]: 77% and 80% | Population Mitotic Cells (%) [2, 9]: 13% and 10% | Population Normal (%) [2, 9]: 79% and 80% | Population Pyknosed Nuclei (%) [2, 9]: 8% and 10% | Population Tubulin-Different-Phenotype (%) [2, 9]: 93% | Total Cell Count [2, 9]: 324 and 235 | Population Apoptotic (%) [3, 4]: 72% and 71% | Population Healthy Nuclei (%) [3, 4]: 84% and 68% | Population Hoechst High Intensity Objects (%) [3, 4]: 0% and 1% | Population Membrane Permeable-Phenotype (%) [3, 4]: 1% and 10% | Population Mitochondria Different-Phenotype (%) [3, 4]: 0% and 2% | Population Mitotic Cells (%) [3, 4]: 27% and 28% | Population Normal (%) [3, 4]: 100% and 98% | Population Pyknosed Nuclei (%) [3, 4]: 11% and 12% | Population Tubulin-Different-Phenotype (%) [3, 4]: 52% and 23% | Population Apoptotic (%) [3, 5]: 64% and 80% | Population Fragmented Nuclei (%) [3, 5]: 11% and 8% | Population Healthy Nuclei (%) [3, 5]: 54% and 60% | Population Hoechst High Intensity Objects (%) [3, 5]: 0% and 1% | Population Membrane Permeable-Phenotype (%) [3, 5]: 13% and 19% | Population Mitochondria Different-Phenotype (%) [3, 5]: 86% and 59% | Population Mitotic Cells (%) [3, 5]: 35% and 19% | Population Normal (%) [3, 5]: 100% and 98% | Population Pyknosed Nuclei (%) [3, 5]: 33% and 30% | Population Tubulin-Different-Phenotype (%) [3, 5]: 86% and 71% | Population Apoptotic (%) [3, 6]: 72% and 40% | Population Fragmented Nuclei (%) [3, 6]: 3% and 11% | Population Healthy Nuclei (%) [3, 6]: 85% and 79% | Population Hoechst High Intensity Objects (%) [3, 6]: 0% and 1% | Population Membrane Permeable-Phenotype (%) [3, 6]: 2% and 4% | Population Mitochondria Different-Phenotype (%) [3, 6]: 0% | Population Mitotic Cells (%) [3, 6]: 27% and 60% | Population Normal (%) [3, 6]: 100% and 98% | Population Pyknosed Nuclei (%) [3, 6]: 10% and 9% | Population Tubulin-Different-Phenotype (%) [3, 6]: 59% and 33% | Population Apoptotic (%) [3, 7]: 93% and 88% | Population Fragmented Nuclei (%) [3, 7]: 10% and 16% | Population Healthy Nuclei (%) [3, 7]: 31% and 23% | Population Hoechst High Intensity Objects (%) [3, 7]: 3% and 4% | Population Membrane Permeable-Phenotype (%) [3, 7]: 61% and 50% | Population Mitochondria Different-Phenotype (%) [3, 7]: 76% and 90% | Population Mitotic Cells (%) [3, 7]: 6% and 11% | Population Normal (%) [3, 7]: 96% and 95% | Population Pyknosed Nuclei (%) [3, 7]: 57% and 60% | Population Tubulin-Different-Phenotype (%) [3, 7]: 87% and 90% | Population Apoptotic (%) [3, 8]: 82% and 88% | Population Fragmented Nuclei (%) [3, 8]: 3% and 13% | Population Healthy Nuclei (%) [3, 8]: 86% and 66% | Population Hoechst High Intensity Objects (%) [3, 8]: 0% | Population Membrane Permeable-Phenotype (%) [3, 8]: 2% and 10% | Population Mitochondria Different-Phenotype (%) [3, 8]: 1% and 5% | Population Mitotic Cells (%) [3, 8]: 18% and 11% | Population Normal (%) [3, 8]: 99% and 100% | Population Pyknosed Nuclei (%) [3, 8]: 9% and 19% | Population Tubulin-Different-Phenotype (%) [3, 8]: 67% and 47% | Population Apoptotic (%) [3, 9]: 92% and 100% | Population Fragmented Nuclei (%) [3, 9]: 26% and 38% | Population Healthy Nuclei (%) [3, 9]: 11% and 2% | Population Hoechst High Intensity Objects (%) [3, 9]: 3% and 2% | Population Membrane Permeable-Phenotype (%) [3, 9]: 52% and 100% | Population Mitochondria Different-Phenotype (%) [3, 9]: 48% and 100% | Population Mitotic Cells (%) [3, 9]: 7% and 0% | Population Normal (%) [3, 9]: 96% and 98% | Population Pyknosed Nuclei (%) [3, 9]: 61% and 59% | Population Tubulin-Different-Phenotype (%) [3, 9]: 100%
